Experimental data taken from ChEMBL document CHEMBL4619802, “Discovery and Characterization of Pure RhlR Antagonists against Pseudomonas aeruginosa Infections” (J Med Chem, 2020).
The source made the active and inactive calls. The rule behind the calls is not given here.

Key:
[1] = target: T1, HTH-type quorum-sensing regulator RhlR (Pseudomonas aeruginosa (strain ATCC 15692 / PAO1 / 1C / PRS 101 / LMG12228)) (UniProt P54292); assay: Antagonist activity at RhlR in Pseudomonas aeruginosa assessed as rhamnolipid production at 100 uM incubated for 24 hrs by Orcinol staining based assay relative to control; design: scale not given: the % may be the effect or the level left
T1 sequence (whole entry): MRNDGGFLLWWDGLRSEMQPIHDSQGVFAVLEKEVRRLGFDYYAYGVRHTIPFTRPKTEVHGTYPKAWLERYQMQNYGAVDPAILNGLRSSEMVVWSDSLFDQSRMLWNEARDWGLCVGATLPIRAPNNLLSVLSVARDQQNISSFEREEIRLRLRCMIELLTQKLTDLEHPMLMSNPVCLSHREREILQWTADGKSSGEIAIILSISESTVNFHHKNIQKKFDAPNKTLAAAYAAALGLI

[2] = target: T1, HTH-type quorum-sensing regulator RhlR (Pseudomonas aeruginosa (strain ATCC 15692 / PAO1 / 1C / PRS 101 / LMG12228)); assay: Antagonist activity at RhlR in Pseudomonas aeruginosa assessed as rhamnolipid production at 10 uM incubated for 24 hrs by Orcinol staining based assay relative to control; design: scale not given: the % may be the effect or the level left
[3] = system: Pseudomonas aeruginosa; assay: Antibacterial activity against Pseudomonas aeruginosa assessed as bacterial growth at 100 uM incubated for 24 hrs relative to control; assay type: functional
In short: (§1)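 P. aeruginosa overnight culture (OD595 1.0) diluted 1:20 in AB medium (pH 7.5, 1% glucose, casamino acids, arginine) with compound, in borosilicate bottles, 37 °C for 24 h without shaking. Growth taken as OD595 of the suspended culture. Attached cells washed twice with PBS, stained with 0.1% crystal violet for 10 min, dye eluted in ethanol and read at 545 nm.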

[4] = system: Pseudomonas aeruginosa; assay: Antibacterial activity against Pseudomonas aeruginosa assessed as bacterial growth at 10 uM incubated for 24 hrs relative to control; assay type: functional; in short: as §1
[5] = target: T1, HTH-type quorum-sensing regulator RhlR (Pseudomonas aeruginosa (strain ATCC 15692 / PAO1 / 1C / PRS 101 / LMG12228)); assay: Modulation of RhlR in Pseudomonas aeruginosa assessed as biofilm formation at 100 uM incubated for 24 hrs under static condition by crystal violet staining based assay relative to control
[6] = target: T1, HTH-type quorum-sensing regulator RhlR (Pseudomonas aeruginosa (strain ATCC 15692 / PAO1 / 1C / PRS 101 / LMG12228)); assay: Agonist activity at Pseudomonas aeruginosa RhlR expressed in Escherichia coli DH5alpha assessed as relative protein activity at 1000 uM incubated for 1.5 hrs by luminescence reporter gene assay relative to control
[7] = target: T1, HTH-type quorum-sensing regulator RhlR (Pseudomonas aeruginosa (strain ATCC 15692 / PAO1 / 1C / PRS 101 / LMG12228)); assay: Modulation of RhlR in Pseudomonas aeruginosa assessed as biofilm formation at 10 uM incubated for 24 hrs under static condition by crystal violet staining based assay relative to control
[8] = target: T1, HTH-type quorum-sensing regulator RhlR (Pseudomonas aeruginosa (strain ATCC 15692 / PAO1 / 1C / PRS 101 / LMG12228)); assay: Antagonist activity at Pseudomonas aeruginosa RhlR expressed in Escherichia coli DH5alpha assessed as relative protein activity at 10 uM incubated for 1.5 hrs in presence of N-butyryl-L-homoserine lactone by luminescence reporter gene assay relative to control; design: scale not given: the % may be the effect or the level left
In short: (§2)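 E. coli DH5α sdiA mutant carrying RhlR and rhlA::lacZ plasmids, at OD595 0.3 in LB. Compound given with BHL (10 µM per footnote) and 0.4% arabinose, 37 °C for 1.5 h.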

[9] = target: T1, HTH-type quorum-sensing regulator RhlR (Pseudomonas aeruginosa (strain ATCC 15692 / PAO1 / 1C / PRS 101 / LMG12228)); assay: Agonist activity at Pseudomonas aeruginosa RhlR expressed in Escherichia coli DH5alpha assessed as relative protein activity at 100 uM incubated for 1.5 hrs by luminescence reporter gene assay relative to control
[10] = target: T1, HTH-type quorum-sensing regulator RhlR (Pseudomonas aeruginosa (strain ATCC 15692 / PAO1 / 1C / PRS 101 / LMG12228)); assay: Antagonist activity at Pseudomonas aeruginosa RhlR expressed in Escherichia coli DH5alpha assessed as relative protein activity at 100 uM incubated for 1.5 hrs in presence of N-butyryl-L-homoserine lactone by luminescence reporter gene assay relative to control; design: scale not given: the % may be the effect or the level left; in short: as §2
[11] = target: T2, Transcriptional activator protein LasR (Pseudomonas aeruginosa (strain ATCC 15692 / PAO1 / 1C / PRS 101 / LMG12228)) (UniProt P25084); assay: Agonist activity at Pseudomonas aeruginosa LasR expressed in Escherichia coli DH5alpha at 0.1 to 10 uM incubated for 1.5 hrs by luminescence reporter gene assay
T2 sequence (whole entry): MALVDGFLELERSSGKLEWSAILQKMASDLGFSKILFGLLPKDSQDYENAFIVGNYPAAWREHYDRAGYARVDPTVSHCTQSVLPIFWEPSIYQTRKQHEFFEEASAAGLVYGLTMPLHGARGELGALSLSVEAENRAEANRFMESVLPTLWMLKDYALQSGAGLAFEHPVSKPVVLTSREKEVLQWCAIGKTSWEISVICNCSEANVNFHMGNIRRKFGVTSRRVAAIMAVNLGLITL

[12] = target: T2, Transcriptional activator protein LasR (Pseudomonas aeruginosa (strain ATCC 15692 / PAO1 / 1C / PRS 101 / LMG12228)); assay: Antagonist activity at Pseudomonas aeruginosa LasR expressed in Escherichia coli DH5alpha at 0.1 to 10 uM incubated for 1.5 hrs by luminescence reporter gene assay
[13] = target: T3, Transcriptional regulator MvfR (Pseudomonas aeruginosa PA14) (UniProt A0A072ZLE6); assay: Agonist activity at Pseudomonas aeruginosa PqsR expressed in Escherichia coli DH5alpha at 0.1 to 10 uM incubated for 1.5 hrs by luminescence reporter gene assay
T3 sequence (whole entry): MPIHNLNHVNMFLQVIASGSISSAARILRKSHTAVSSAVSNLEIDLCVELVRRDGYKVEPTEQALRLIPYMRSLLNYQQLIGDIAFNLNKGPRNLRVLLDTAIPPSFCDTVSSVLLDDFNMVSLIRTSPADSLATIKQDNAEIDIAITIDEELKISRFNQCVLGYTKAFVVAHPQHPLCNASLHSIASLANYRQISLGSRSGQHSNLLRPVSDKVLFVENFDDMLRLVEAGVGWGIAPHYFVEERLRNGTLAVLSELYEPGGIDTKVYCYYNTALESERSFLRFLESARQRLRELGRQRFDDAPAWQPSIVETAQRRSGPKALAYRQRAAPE

[14] = target: T3, Transcriptional regulator MvfR (Pseudomonas aeruginosa PA14); assay: Antagonist activity at Pseudomonas aeruginosa PqsR expressed in Escherichia coli DH5alpha at 0.1 to 10 uM incubated for 1.5 hrs by luminescence reporter gene assay
[15] = target: T1, HTH-type quorum-sensing regulator RhlR (Pseudomonas aeruginosa (strain ATCC 15692 / PAO1 / 1C / PRS 101 / LMG12228)); assay: Modulation of RhlR in Pseudomonas aeruginosa assessed as inhibition of biofilm formation at 10 uM incubated for 24 hrs under static condition by crystal violet staining based assay relative to control; design: scale not given: the % may be the effect or the level left; in short: as §1
[16] = target: T1, HTH-type quorum-sensing regulator RhlR (Pseudomonas aeruginosa (strain ATCC 15692 / PAO1 / 1C / PRS 101 / LMG12228)); assay: Modulation of RhlR in Pseudomonas aeruginosa assessed as inhibition of biofilm formation at 100 uM incubated for 24 hrs under static condition by crystal violet staining based assay relative to control; design: scale not given: the % may be the effect or the level left; in short: as §1
[17] = system: Pseudomonas aeruginosa; assay: Downregulation of rhlA expression in biofilm of Pseudomonas aeruginosa at 10 uM after 24 hrs by RT-qPCR analysis relative to control; assay type: functional
In short: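 P. aeruginosa (OD595 1.0) diluted 1:20 in AB medium with compound in borosilicate bottles, 37 °C for 24 h. Total RNA extracted from biofilm cells and run by SYBR RT-qPCR with QS-gene primers. Cycling: 95 °C 10 s, then 40 cycles of 95 °C 10 s and 60 °C 10 s.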

For `CCC[C@H](O)C#Cc1ccc(F)c(F)c1`, the Activity [1] was 52%, the Activity [2] was 59% and the Activity [3] was 99%. It also gave an Activity [4] of 98%, an Activity [5] of 64% and an Activity [6] of 5%. It also gave an Activity [7] of 79%, an Activity [8] of 59% and an Activity [9] of 3%. It also gave an Activity [10] of 38%.

With `CCCC(O)CC(=O)CCc1ccc(O)c(OC)c1` (stereo unspecified) the Activity [9] was 3 to 4%, the Activity [10] was 54 to 69% and the Activity [11] was “inactive”. The Activity [12] was “inactive”, the Activity [13] was “inactive” and the Activity [14] was “inactive”. For the same compound, the Activity [15] was 14 to 32%, the Activity [16] was 29 to 53% and the Activity [17] was 65 - 79%.

Compound `CCCCC(=O)C#Cc1ccc(F)c(F)c1` has an Activity [1] of 49%, an Activity [2] of 59% and an Activity [3] of 89%. The Activity [4] was 100%, the Activity [5] was 55% and the Activity [6] was 6%. The Activity [7] was 75%, the Activity [8] was 29% and the Activity [9] was 4%. It also gave an Activity [10] of 16%.

In the case of `CCCCCCCCC(O)CC(=O)CCc1ccc(O)c(OC)c1` (stereo unspecified), the Activity [3] is reported as “inactive”, the Activity [7] is reported as “Active” and the Activity [9] is reported as 2%. The Activity [10] was 41%.

In the case of `CCC[C@@H](O)C#Cc1ccc(F)c(F)c1`, the Activity [1] is reported as 48%, the Activity [2] is reported as 60% and the Activity [3] is reported as 102%. For the same compound, the Activity [4] was 98%, the Activity [5] was 60% and the Activity [6] was 5%. The Activity [7] was 74%, the Activity [8] was 45% and the Activity [9] was 3%. For the same compound, the Activity [10] was 25%.

`CCCCCCCCCC(O)CC(=O)CCc1ccc(O)c(OC)c1` (stereo unspecified) was tested, and the Activity [3] was “inactive”, the Activity [7] was “Active” and the Activity [9] was 2%. It also gave an Activity [10] of 36%.

With `CCCCC[C@H](O)CC(=O)CCc1ccc(O)c(OC)c1` [GINGEROL] the Activity [3] was 101%, the Activity [4] was 96% and the Activity [11] was “inactive”. For the same compound, the Activity [12] was “Active”, the Activity [13] was “inactive” and the Activity [14] was “inactive”. The Activity [17] was 38%.

`CCCCC[C@@H](O)C#Cc1ccc(O)c(OC)c1` was tested, and the Activity [3] was “inactive”, the Activity [7] was “Active” and the Activity [9] was 3%. The Activity [10] was 27%.

For `CCCC(O)CC(=O)/C=C/c1cccc(OC)c1` (stereo unspecified), the Activity [1] was 83%, the Activity [2] was 91% and the Activity [3] was 95%. The Activity [4] was 96%, the Activity [5] was 73% and the Activity [6] was 4%. It also gave an Activity [7] of 88%, an Activity [8] of 89% and an Activity [9] of 2%. The Activity [10] was 94%.

In the case of `CCCCCC(O)CCc1ccc(O)c(OC)c1` (stereo unspecified), the Activity [9] is reported as 2% and the Activity [10] is reported as 45%.

`CCCC(O)CC(=O)/C=C/c1ccc(F)cc1` (stereo unspecified) showed an Activity [9] of 1% and an Activity [10] of 33%.

With `CCCC(O)CC(=O)/C=C/c1ccc(C)c(C)c1` (stereo unspecified) the Activity [9] was 2% and the Activity [10] was 72%.

With `CCCC(O)CC(=O)CCc1ccc(O)c(OCC)c1` (stereo unspecified) the Activity [9] was 1% and the Activity [10] was 98%.
